Several values for one entry are separate records, joined by “and”; a condition that tells them apart may be missing. Equal values may be shown once.
Columns and labels:
[1] = molecular target: T1, Stromelysin-1 (Homo sapiens, UniProt P08254); test: Inhibition of human matrix metalloprotease-3
How it was run: (§1)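 Fluorogenic peptide cleavage assay with substrate Mca-Pro-Leu-Gly-Leu-Dpa-Ala-Arg-NH2. The enzyme was truncated recombinant MMP-3 lacking the PEX and pro domains, used instead of activated pro-MMP-3 because activation of the proenzyme was not reproducible.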

[2] = molecular target: T2, 72 kDa type IV collagenase (Homo sapiens, UniProt P08253); test: Inhibition of human matrix metalloprotease-2
[3] = molecular target: T1, Stromelysin-1; test: Inhibition of human matrix metalloprotease-3 (inactive); how it was run: as §1
[4] = molecular target: T2, 72 kDa type IV collagenase; test: Inhibition of human matrix metalloprotease-2 (inactive)
How it was run: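 Fluorogenic peptide cleavage assay with substrate Mca-Pro-Leu-Gly-Leu-Dpa-Ala-Arg-NH2. The enzyme was recombinant pro-MMP-2 activated with APMA.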

[5] = molecular target: Matrix metalloproteinase (2 and 3) (Homo sapiens) (UniProt P08254+P08253); test: Selectivity ratio for Matrix metalloprotease-2 over Matrix metalloprotease-3 (IC50); format: protein assay
Matrix metalloproteinase (2 and 3) (Homo sapiens), sequence (P08253 whole entry, looked up): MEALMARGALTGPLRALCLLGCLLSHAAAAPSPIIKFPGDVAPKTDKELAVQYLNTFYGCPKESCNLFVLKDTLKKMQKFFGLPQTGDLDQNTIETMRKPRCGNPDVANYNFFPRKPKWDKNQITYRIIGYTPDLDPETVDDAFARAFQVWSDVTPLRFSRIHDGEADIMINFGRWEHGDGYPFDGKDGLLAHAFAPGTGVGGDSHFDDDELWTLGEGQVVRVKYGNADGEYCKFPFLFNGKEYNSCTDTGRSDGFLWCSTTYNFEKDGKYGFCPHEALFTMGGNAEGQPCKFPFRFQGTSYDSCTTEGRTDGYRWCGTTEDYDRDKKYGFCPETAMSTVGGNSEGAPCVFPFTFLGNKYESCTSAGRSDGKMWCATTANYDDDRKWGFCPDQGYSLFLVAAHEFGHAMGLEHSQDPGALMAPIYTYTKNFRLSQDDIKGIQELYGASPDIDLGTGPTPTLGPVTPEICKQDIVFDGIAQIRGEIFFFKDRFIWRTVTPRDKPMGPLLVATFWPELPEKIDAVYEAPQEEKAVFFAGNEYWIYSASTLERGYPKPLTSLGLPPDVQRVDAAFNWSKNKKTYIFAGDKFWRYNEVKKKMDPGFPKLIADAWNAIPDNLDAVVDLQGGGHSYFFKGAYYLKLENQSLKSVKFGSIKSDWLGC
Matrix metalloproteinase (2 and 3) (Homo sapiens), sequence (P08254 whole entry, looked up): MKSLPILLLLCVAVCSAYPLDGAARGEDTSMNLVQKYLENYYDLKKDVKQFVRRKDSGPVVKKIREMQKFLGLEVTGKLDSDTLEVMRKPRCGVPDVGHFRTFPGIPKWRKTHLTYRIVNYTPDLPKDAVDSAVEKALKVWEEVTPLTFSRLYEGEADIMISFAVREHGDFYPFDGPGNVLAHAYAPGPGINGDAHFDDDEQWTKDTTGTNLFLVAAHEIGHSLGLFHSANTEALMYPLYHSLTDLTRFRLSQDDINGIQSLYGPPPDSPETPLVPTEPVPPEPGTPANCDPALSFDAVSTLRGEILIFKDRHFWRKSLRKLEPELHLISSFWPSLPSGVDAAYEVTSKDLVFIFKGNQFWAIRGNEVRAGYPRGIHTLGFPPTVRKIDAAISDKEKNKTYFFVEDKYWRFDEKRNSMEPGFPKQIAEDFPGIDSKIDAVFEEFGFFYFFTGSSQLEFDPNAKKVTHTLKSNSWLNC

T1 sequence (P08254 whole entry, the tested form may be a part): as the sequence (P08254 whole entry, looked up) above
T2 sequence (P08253 whole entry): as the sequence (P08253 whole entry, looked up) above

IC50 [1] | IC50 [2] | IC50 [3] | IC50 [4] | Selectivity [5] | SMILES
179 nM | 1.3 nM |  |  |  | CNC(=O)[C@H](Cc1c[nH]c2ccccc12)NC(=O)/C(=C/C(C)C)CC(=O)NO [listing 1 of 3 here]
 |  | Not Active | Not Active |  | CNC(=O)[C@H](Cc1c[nH]c2ccccc12)NC(=O)/C(=C/C(C)C)CC(=O)OC
0.191 nM |  |  |  |  | CNC(=O)[C@H](Cc1c[nH]c2ccccc12)NC(=O)[C@@H](CC(=O)NO)CC(C)C [ILOMASTAT]
 |  |  |  | 138 and 46 | CNC(=O)[C@H](Cc1c[nH]c2ccccc12)NC(=O)/C(=C/C(C)C)CC(=O)NO [listing 2 of 3 here]
665 nM | 5.73 nM |  |  | 116 | CNC(=O)C(Cc1c(CCN(C)C)[nH]c2ccccc12)NC(=O)/C(=C/C(C)C)CC(=O)NO (centres undefined)
2340 nM | 5.97 nM |  |  | 392 | CCOC(=O)[C@H](Cc1c[nH]c2ccccc12)NC(=O)/C(=C/C(C)C)CC(=O)NO
910 nM | 19.6 nM |  |  |  | CNC(=O)[C@H](Cc1c[nH]c2ccccc12)NC(=O)/C(=C/C(C)C)CC(=O)NO [listing 3 of 3 here]

Source: ChEMBL document CHEMBL1145729, “MMPs inhibitors: new succinylhydroxamates with selective inhibition of MMP-2 over MMP-3” (Bioorg Med Chem Lett, 2003)
